pKd: −log10 of the molar value. Activity calls are given as the source filed them. No cut-off for these calls is given here.
How the values were obtained:
[1] = species: Homo sapiens; experiment: Activation of human STEP46 (197 to 565 residues) expressed in Escherichia coli BL21(DE3) at 100 uM using biotin-pFyn peptide substrate after 60 mins by AlphaLISA assay relative to control
Outline: (§1)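 STEP46 (50 nM final) with biotinylated pFyn peptide (20 nM final) and compound in 1% DMSO, 60 min at room temperature in the dark. Detection by anti non-phospho Src/Tyr416 antibody in stop buffer containing 10 μM orthovanadate, plus protein A acceptor and streptavidin donor beads, 15 min each. % CTL computed against enzyme (100%) and no-enzyme (0%) controls.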

[2] = target: T1, Tyrosine-protein phosphatase non-receptor type 5 (Homo sapiens, UniProt P54829); experiment: Binding affinity to human 15N-labeled STEP PTP domain (281 to 563 residues) expressed in Escherichia coli OD2 by 1H,15N TROSY NMR spectral analysis
T1 sequence (P54829 whole entry): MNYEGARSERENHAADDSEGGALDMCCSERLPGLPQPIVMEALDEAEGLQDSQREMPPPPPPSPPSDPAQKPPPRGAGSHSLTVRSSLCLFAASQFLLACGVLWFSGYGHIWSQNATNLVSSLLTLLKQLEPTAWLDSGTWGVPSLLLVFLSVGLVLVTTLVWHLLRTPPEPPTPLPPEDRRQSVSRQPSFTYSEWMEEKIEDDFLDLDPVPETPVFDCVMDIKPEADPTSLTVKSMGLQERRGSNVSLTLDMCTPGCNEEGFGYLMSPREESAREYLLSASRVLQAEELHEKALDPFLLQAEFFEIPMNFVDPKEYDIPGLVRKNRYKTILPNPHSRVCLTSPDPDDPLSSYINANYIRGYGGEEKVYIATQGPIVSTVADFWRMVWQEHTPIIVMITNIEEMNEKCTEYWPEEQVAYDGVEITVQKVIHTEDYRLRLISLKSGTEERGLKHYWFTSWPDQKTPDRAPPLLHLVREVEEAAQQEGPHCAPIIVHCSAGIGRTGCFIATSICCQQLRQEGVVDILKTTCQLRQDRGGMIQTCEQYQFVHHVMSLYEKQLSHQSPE
Outline: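 40 μM ¹⁵N-labeled STEP PTP domain (expressed in ¹⁵N OD2 medium) in 20 mM Tris-d11, 100 mM NaCl, 1 mM TCEP, pH 7.4, 8% D₂O, with 500 μM ligand and 1% DMSO-d₆ at 298 K. 2D spectra of 192 transients were compared by hand with the protein reference spectrum.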

[3] = species: Homo sapiens; experiment: Activation of human STEP46 (197 to 565 residues) expressed in Escherichia coli BL21(DE3) at 300 uM preincubated for 10 mins followed by DiFMUP substrate addition and measured at 1 min time interval for 30 mins by fluorescence assay relative to control
Outline: (§2)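 STEP46 preincubated 10 min at room temperature with compound; reaction started with DiFMUP. Final: 100 nM STEP46, 1 μM DiFMUP, 50 mM HEPES, 0.02% Brij 35, 1 mM DTT, 5% DMSO. Fluorescence (ex 340/em 460 nm) every 1 min for 30 min at 37 °C; no-enzyme background subtracted. Linear slope expressed relative to enzyme without compound (100%).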

[4] = target: T1, Tyrosine-protein phosphatase non-receptor type 5; experiment: Binding affinity to human STEP PTP domain (281 to 563 residues) expressed in Escherichia coli BL21(DE3) by ITC
Outline: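 Desalted STEP PTP domain in 10 mM HEPES, 200 mM NaCl, 0.5 mM TCEP, pH 7.5. 200 μM protein titrated with 18 × 2 μL injections of 2 mM ligand at 25 °C. Single-site model fit gave ΔH, n, ΔS and Ka; mean ± SD of three independent titrations.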

[5] = target: T2, Tyrosine-protein phosphatase non-receptor type 5 (Homo sapiens) (UniProt P54829); experiment: Binding affinity to human 15N-labeled STEP PTP domain (281 to 563 residues) expressed in Escherichia coli OD2 assessed as induction of chemical perturbation at 500 uM by 1H,15N TROSY NMR spectral analysis
T2 sequence (whole entry): T1 sequence (P54829 whole entry)
Outline: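 40 μM 15N-labelled STEP PTP domain in 20 mM Tris-d11, 100 mM NaCl, 1 mM TCEP, pH 7.4, 8% D2O, 1% DMSO-d6, 298 K. TROSY spectra used 192 transients and 64 indirect points. Binders were called by manual comparison with the protein-only reference spectrum.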

[6] = target: T2, Tyrosine-protein phosphatase non-receptor type 5 (Homo sapiens); experiment: Activation of human STEP PTP domain (281 to 563 residues) expressed in Escherichia coli BL21(DE3) at 500 uM using biotin-pFyn peptide substrate after 60 mins by AlphaLISA assay relative to control
Outline: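 AlphaLISA on the human STEP PTP domain (E. coli BL21(DE3)), 20 nM enzyme with 3 nM biotin-pFyn peptide, otherwise as for STEP46: 60 min at room temperature, anti non-phospho Src/Tyr416 antibody with orthovanadate stop, donor and acceptor beads, % of enzyme and no-enzyme controls.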

[7] = species: Homo sapiens; experiment: Activation of human STEP46 (197 to 565 residues) expressed in Escherichia coli BL21(DE3) at 500 uM using biotin-pFyn peptide substrate after 60 mins by AlphaLISA assay relative to control; outline: as §1
[8] = target: T3, Tyrosine-protein phosphatase non-receptor type 1 (Homo sapiens) (UniProt P18031); experiment: Binding affinity to human PTP1B by 1H,15N TROSY NMR spectral analysis
T3 sequence (whole entry): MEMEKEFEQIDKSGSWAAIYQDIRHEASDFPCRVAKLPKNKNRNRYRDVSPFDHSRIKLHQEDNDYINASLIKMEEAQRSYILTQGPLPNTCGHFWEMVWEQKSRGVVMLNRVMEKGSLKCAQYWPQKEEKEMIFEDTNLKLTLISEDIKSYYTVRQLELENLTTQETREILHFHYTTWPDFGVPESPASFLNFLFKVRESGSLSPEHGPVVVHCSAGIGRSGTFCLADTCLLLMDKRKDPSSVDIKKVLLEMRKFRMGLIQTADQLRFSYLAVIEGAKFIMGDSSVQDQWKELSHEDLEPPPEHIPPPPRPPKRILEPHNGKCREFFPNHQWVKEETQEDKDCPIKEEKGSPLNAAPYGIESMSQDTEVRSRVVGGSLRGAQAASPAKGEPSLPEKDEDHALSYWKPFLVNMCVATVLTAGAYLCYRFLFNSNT

[9] = species: Homo sapiens; experiment: Activation of human STEP46 (197 to 565 residues) expressed in Escherichia coli BL21(DE3) using biotin-pFyn peptide substrate after 60 mins by AlphaLISA assay; outline: as §1
[10] = species: Homo sapiens; experiment: Activation of human STEP46 (197 to 565 residues) expressed in Escherichia coli BL21(DE3) at 1000 uM preincubated for 10 mins followed by DiFMUP substrate addition and measured at 1 min time interval for 30 mins by fluorescence assay relative to control; outline: as §2
[11] = target: T2, Tyrosine-protein phosphatase non-receptor type 5 (Homo sapiens); experiment: Activation of human STEP PTP domain (281 to 563 residues) expressed in Escherichia coli BL21(DE3) assessed as ratio of Kcat to Km at 500 uM using pFyn peptide substrate after 60 mins by RapidFire MS/MS assay (reference value: 400 +/- 20 /M/s)

- Activity [1]: 33%
- pKd [2]: 4.42
- Activity [3]: 27%
- pKd [4]: 3.10
- Activity [5]: Active
- Activity [6]: 61%
- Activity [7]: 56%
- Activity [8]: inactive
- Activity [9]: Dose-dependent effect
- Activity [10]: 48%
- Ratio [11]: 650 M⁻¹ s⁻¹
Compound: N=C(N)Nc1cc(C2CCNCC2)cc(C(F)(F)F)c1

Reference: ChEMBL document CHEMBL4308845, “Allosteric Activation of Striatal-Enriched Protein Tyrosine Phosphatase (STEP, PTPN5) by a Fragment-like Molecule” (J Med Chem, 2019)
